Compound activity deposited in PubChem BioAssay by Broad Institute.
T cruzi growth-1 – blocks T. cruzi growth in NIH3T3 culture. T. cruzi beta-gal in NIH3T3, GalScreen luminescence, 90 h. inhibition, % at 8.34 µM. 5.9% of 77,000 active. AID 624255;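 active = mean inhibition above about 93%, with at least 55% of replicates each passing it, limit read from the data, passing the limit was not always enough; inconclusive = only one of those two conditions holds; inactive = neither condition holds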
IDH1 mut inh – blocks human IDH1 R132H reductase activity | O75874 | diaphorase/resazurin fluorescence, 60 min | inhibition, % at 10 µM | 0.18% of 70,000 active | AID 624101; in the data active = inhibition above about 34%; inconclusive = no clear call, values can overlap the other calls; inactive = below about 11%
Target sequence (O75874 whole entry R132H): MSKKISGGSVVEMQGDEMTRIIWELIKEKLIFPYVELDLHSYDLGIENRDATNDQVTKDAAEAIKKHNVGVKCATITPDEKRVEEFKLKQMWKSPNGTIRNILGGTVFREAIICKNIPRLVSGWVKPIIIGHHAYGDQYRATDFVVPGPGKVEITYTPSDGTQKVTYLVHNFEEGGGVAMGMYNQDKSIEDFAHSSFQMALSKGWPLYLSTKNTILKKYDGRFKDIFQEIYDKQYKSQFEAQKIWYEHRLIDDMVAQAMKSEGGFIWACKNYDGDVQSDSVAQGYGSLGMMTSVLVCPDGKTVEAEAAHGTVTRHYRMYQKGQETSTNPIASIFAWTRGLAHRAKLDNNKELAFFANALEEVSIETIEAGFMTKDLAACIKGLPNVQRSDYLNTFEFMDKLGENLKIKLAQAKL
KDM4C inh – KDM4C (human) demethylase inhibition | GST-KDM4C 2-372, H3K9me3 peptide, LANCE TR-FRET | 0.15% of 96,000 active | AID 720574 | inhibition, % at 12.5 µM;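 active = mean replicate inhibition above about 25%, with at least 55% of replicates also reaching it, limit read from the data, passing the limit was not always enough; inconclusive = only one of those two conditions met; inactive = neither condition met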
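System: N-terminal GST-fused human GASC-1 (KDM4C) fragment, residues 2-372 / Amount: 10 nM GST-KDM4C in enzyme reaction / Also added: H3K9me3 peptide with Fe(II)/2OG / Times: 30 min demethylation and 1 h detection at room temperature / Signal: LANCE TR-FRET / Read-out basis: Fall in 671/618 emission ratio as inhibition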
Pf Dd2 growth – blocks growth of Plasmodium falciparum Dd2 parasites; P. falciparum Dd2 growth, SYBR Green, 72 h; hits give low values; activity change, % at 10 µM; 2.3% of 94,000 active; AID 1159554; in the data active = activity change below about -80%; inconclusive = no clear call, values can overlap the other calls
T cruzi growth-2 – Trypanosoma cruzi proliferation inhibition; shares compounds with T cruzi growth-1; T. cruzi beta-gal in NIH3T3, GalScreen luminescence, 90 h; inhibition, % at 8.35 µM; 72% of 5,600 active; AID 651739;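 active = mean replicate inhibition above about 95% and at least 55% of replicates individually reaching it, limit read from the data; inconclusive = only one of the two criteria is met; inactive = neither criterion is met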
T cruzi growth-3 – Trypanosoma cruzi proliferation inhibition; T. cruzi beta-gal in NIH3T3, GalScreen luminescence, 90 h; shares compounds with T cruzi growth-1; inhibition, % at 2.09 µM; 21% of 5,600 active; AID 651740;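 active = mean inhibition above about 95%, with at least 55% of replicates also reaching it, limit read from the data; inconclusive = meets just one of the two conditions; inactive = meets neither condition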
3T3 cytotox – cytotoxicity in mouse NIH/3T3 fibroblasts; cytotoxicity (signal decrease), % at 8.35 µM; shares compounds with T cruzi growth-1; 14% of 5,600 active; NIH/3T3 viability, CellTiter-Glo ATP luminescence, 90 h;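 active = mean signal decrease across replicates above about 35% based on untreated-well scatter, with enough replicates individually passing, limit read from the data; inconclusive = no rule stated though some were filed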
NIH3T3 tox 2 – NIH/3T3 (mouse) viability loss; shares compounds with T cruzi growth-1; NIH/3T3 viability, CellTiter-Glo ATP luminescence, 90 h; 56% of 5,600 active; AID 651744; inhibition, % at 24.9 µM;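 active = mean loss of cell viability signal at or above a set limit, and enough replicates individually reaching it; inconclusive = meets only the mean limit or only the replicate share; inactive = meets neither condition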
Hits are given with their value; i = inactive; ? = inconclusive; nt = no result shown. Only some compounds are listed: those with a hit (about 5.8% of all), similar ones and a draw of the others.

SMILES	T cruzi growth-1	IDH1 mut inh	KDM4C inh	Pf Dd2 growth	T cruzi growth-2	T cruzi growth-3	3T3 cytotox	NIH3T3 tox 2
Cc1noc(C)c1S(=O)(=O)Nc1ccc2c(c1)CC(=O)N([C@H](C)CO)C[C@H](C)[C@@H](CN(C)Cc1ccc(Cl)c(Cl)c1)O2	100.0	i	i	i	106.0	i	i	104.4
O=C(Cn1cc(Br)c([N+](=O)[O-])n1)Nc1ccccc1F	nt	i	nt	nt	nt	nt	nt	nt
O=C(C[C@H]1CC[C@H]2[C@@H](COC[C@H](O)CN2Cc2cccc(Cl)c2)O1)Nc1nccs1	133	nt	i	i	?	i	i	i
CS(=O)(=O)N1[C@@H](C#N)[C@H](c2ccc(C#CC3CC3)cc2)[C@@H]1CO	i	nt	i	i	nt	nt	nt	nt
COc1ccc(NC(=O)Nc2ccc3c(c2)[C@@H]2C[C@H](CC(=O)NCCc4ccccc4)O[C@@H](CO)[C@@H]2O3)cc1	176	i	i	i	105	?	i	i
Cc1c(Cl)cccc1NC(=O)CN(c1ccccc1Br)S(C)(=O)=O	nt	i	nt	nt	nt	nt	nt	nt
CN(c1cccc(NC(=O)c2ccc(NS(=O)(=O)c3ccccc3)cc2)c1)S(C)(=O)=O	nt	i	nt	nt	nt	nt	nt	nt
C[C@@H]1CCCCO[C@@H](CN(C)S(=O)(=O)c2cccs2)[C@@H](C)CN([C@H](C)CO)C(=O)c2cc(NS(=O)(=O)c3ccc(Cl)cc3)ccc2O1	?	i	i	i	106.1	i	i	38.5
O=C(Nc1ccccc1)N1CCCCN2[C@H](CO)[C@H](c3ccc(C4=CCCCC4)cc3)[C@@H]2C1	?	nt	i	i	115	i	i	94
C[C@@H]1CN([C@@H](C)CO)C(=O)c2cc(NC(=O)Nc3cccc4ccccc34)ccc2O[C@@H](C)CCCCO[C@@H]1CN(C)Cc1ccncc1	i	nt	i	i	nt	nt	nt	nt
CCCC#Cc1ccc([C@H]2[C@@H](C#N)N(C(=O)C3CCCC3)[C@@H]2CO)cc1	102.5	nt	i	i	100.1	103.7	i	i
COc1ccccc1S(=O)(=O)N(C)C[C@H]1Oc2cc(C#CCC(C)C)ccc2S(=O)(=O)N([C@@H](C)CO)C[C@@H]1C	?	i	i	i	?	114	i	98
C[C@@H]1CN([C@@H](C)CO)S(=O)(=O)c2ccc(/C=C/c3ccccc3)cc2O[C@@H]1CN(C)C(=O)NC1CCCC1	?	i	i	i	101.8	i	i	25.5
C[C@H](CO)N1C[C@H](C)[C@H](CN(C)Cc2ccccc2)Oc2c(NC(=O)c3nc4ccccc4s3)cccc2C1=O	99	i	i	i	103	i	i	?
C[C@H](CO)N1C[C@H](C)[C@H](CN(C)C(=O)Nc2ccc3c(c2)OCO3)Oc2cc(C#Cc3ccccc3)ccc2S1(=O)=O	130.7	i	i	i	108.1	i	i	i
CCCNC(=O)N(C)C[C@@H]1Oc2cc(-c3cccnc3)ccc2S(=O)(=O)N([C@H](C)CO)C[C@H]1C	i	i	i	i	nt	nt	nt	nt
COc1ccccc1-c1ccc2c(c1)[C@@H]1[C@@H](CCN1C(=O)C1CC1)[C@H](CO)N2	?	nt	i	i	107	?	i	i
Cc1ccc(-c2ccc3c(c2)O[C@@H](CN(C)Cc2cccnc2)[C@H](C)CN([C@H](C)CO)S3(=O)=O)cc1	118	i	i	i	?	104	80	102
C[C@H]1CCCCO[C@H](CN(C)C(=O)Nc2ccc(C(F)(F)F)cc2)[C@@H](C)CN([C@@H](C)CO)C(=O)c2cc(N(C)C)ccc2O1	99	nt	i	i	100	i	i	i
CCCC#Cc1ccc([C@H]2[C@@H](CO)N(C(=O)C3CCC3)[C@H]2C#N)cc1	nt	nt	i	i	nt	nt	nt	nt
